Reference: ChEMBL document CHEMBL4229537, “Synthesis and bioactivities evaluation of l-pyroglutamic acid analogues from natural product lead” (Bioorg Med Chem, 2018)
Values after ≈ are worked out from the molar mass of the structure shown.

Assays:
Bacillus thuringiensis = assay: Antibacterial activity against Bacillus thuringiensis at 2 mg/ml after 4 to 10 hrs by filter paper dispersion method; format: functional; settings: read-out: IZ
In short: (§1)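 Filter paper diffusion method. Activated bacteria suspended in sterile water, mixed into beef extract peptone medium, and 3 mL poured per 9 cm dish. 5 µL of 2 mg/mL compound applied to 6 mm paper discs in three parallels. Fosfomycin as positive control, solvent as negative control. Dried discs placed on medium and incubated 4-10 h at 37°C. Inhibition zone size and transparency recorded by crisscross method.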

Phytophthora infestans [1] = assay: Antifungal activity against Phytophthora infestans assessed as inhibition of zoospore release at 100 ug/ml after 4 hrs relative to control; format: functional
In short: (§2)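 Zoospore release assay: compounds mixed with zoosporangia, held at 4 °C in darkness for 4 h; screened at 100 µg/mL. Solvent negative, azoxystrobin positive control. Release scored once control release reached 90%. Inhibition (%) = (P0−P1)/P0×100. EC50 determined for compounds exceeding 50% inhibition. Means ± SD of three independent experiments.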

Phytophthora infestans [2] = assay: Antifungal activity against Phytophthora infestans assessed as inhibition of zoospore release after 4 hrs; format: functional, organism-based; in short: as §2
PC-12 = assay: Neurotogenic activity in NGF-induced rat PC12 cells assessed as neurite bearing cell levels at 20 uM after 48 hrs by inverted microscopic method (reference value: 0.77 +/- 0.13%); format: functional
Bacillus cereus = assay: Antibacterial activity against Bacillus cereus at 2 mg/ml after 4 to 10 hrs by filter paper dispersion method; format: functional; settings: read-out: IZ; in short: as §1
BV-2 = assay: Antiinflammatory activity in mouse BV2 cells assessed as inhibition of LPS-induced nitric oxide production after 24 hrs by Griess assay; format: functional, cell-based; settings: BV-2, 24 h
In short: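 BV-2 microglia plated at 1 × 10^5 cells/mL and grown 24 h. Cells pretreated with compound, then stimulated with 1 µg/mL LPS for another 24 h. Quercetin as positive control. Supernatant mixed with Griess reagent and absorbance read at 540 nm. IC50 reported as mean ± SD of three independent experiments.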

[3] = Cytotoxicity against LPS-treated mouse BV2 cells assessed as cell viability after 24 hrs by SRB assay relative to control; format: cell-based, BV-2; set-up: concentration or dose not given beside the values; settings: read-out: Activity
In short: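 BV-2 cells pretreated with compound, then exposed to 1 µg/mL LPS for 24 h. Viability measured by SRB assay and expressed as % of control group. Mean ± SD of three independent experiments.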

[4] = test system: Pectobacterium carotovorum; assay: Antibacterial activity against Erwinia caratovora at 2 mg/ml after 4 to 10 hrs by filter paper dispersion method; format: functional; settings: read-out: IZ; in short: as §1
Staphylococcus aureus = assay: Antibacterial activity against Staphylococcus aureus at 2 mg/ml after 4 to 10 hrs by filter paper dispersion method; format: functional; settings: read-out: IZ; in short: as §1
Ralstonia solanacearum = assay: Antibacterial activity against Ralstonia solanacearum at 2 mg/ml after 4 to 10 hrs by filter paper dispersion method; format: functional; settings: read-out: IZ
Phytophthora infestans [5] = assay: Potency index, ratio of azoxystrobin EC50 to test compound EC50 for Phytophthora infestans; format: functional
[6] = test system: Pseudoperonospora cubensis; assay: Antifungal activity against Pseudoperonospora cubensis; format: functional, organism-based
Phytophthora infestans [7] = assay: Antifungal activity against Phytophthora infestans; format: functional, organism-based; in short: as §2

| Compound | zone of inhibition at 2000 µg/mL (Bacillus thuringiensis) | inhibition at 100 µg/mL (Phytophthora infestans [1]) | EC50 (Phytophthora infestans [2]) | also measured |
| --- | --- | --- | --- | --- |
| CNC(=O)[C@@H]1CCC(=O)N1 | 12 mm | 1.17% |  |  |
| CCCCOC(=O)[C@@H]1CCC(=O)N1 |  | 99% | 11.2 µg/mL (≈ 60.5 µM) |  |
| CCOC(=O)[C@@H]1CCC(=O)N1 |  | 95.8% | 15.2 µg/mL (≈ 97 µM) |  |
| O=C1CC[C@@H](C(=O)Oc2ccccc2)N1 |  | 98.3% | 19.5 µg/mL (≈ 95.1 µM) |  |
| COC(=O)[C@@H]1CCC(=O)N1 |  | 26.1% |  |  |
| O=C1CC[C@@H](C(=O)Nc2ccc([N+](=O)[O-])cc2)N1 |  | 47.5% |  |  |
| C=CCNC(=O)[C@@H]1CCC(=O)N1 | 11.5 mm | 49.3% |  | Activity (PC-12): 14.962%; zone of inhibition at 2000 µg/mL (Bacillus cereus): 15 mm; IC50 (BV-2): 9.1 µM; viability at 24 h [3]: 95.4% |
| NNC(=O)[C@@H]1CCC(=O)N1 | 14 mm |  |  |  |
| CCN(CC)C(=O)[C@@H]1CCC(=O)N1 |  | 35.8% |  | zone of inhibition at 2000 µg/mL (Bacillus cereus): 10 mm; zone of inhibition at 2000 µg/mL [4]: 12 mm |
| O=C1CC[C@@H](C(=O)NCCc2c[nH]c3ccccc23)N1 | 12 mm | 21.5% |  | zone of inhibition at 2000 µg/mL [4]: 15 mm |
| COC(=O)c1ccccc1NC(=O)[C@@H]1CCC(=O)N1 |  | 2.37% |  | zone of inhibition at 2000 µg/mL (Bacillus cereus): 6 mm; zone of inhibition at 2000 µg/mL (Staphylococcus aureus): 6 mm; zone of inhibition at 2000 µg/mL [4]: 9 mm; zone of inhibition at 2000 µg/mL (Ralstonia solanacearum): 10 mm |
| O=C1CC[C@@H](C(=O)Oc2cccc3ccccc23)N1 |  | 98.5% | 1.21 µg/mL (≈ 4.74 µM) | Ratio EC50 (Phytophthora infestans [5]): 7 |
| C#CCOC(=O)[C@@H]1CCC(=O)N1 |  |  |  | zone of inhibition at 2000 µg/mL (Ralstonia solanacearum): 6 mm |
| Nc1ccccc1NC(=O)[C@@H]1CCC(=O)N1 | 11.5 mm |  |  | zone of inhibition at 2000 µg/mL (Bacillus cereus): 5.5 mm |
| O=C1CC[C@@H](C(=O)Oc2ccccc2Cl)N1 |  | 98.4% | 14.6 µg/mL (≈ 60.8 µM) |  |
| O=C1CC[C@@H](C(=O)Oc2ccccc2[N+](=O)[O-])N1 |  | 96.3% | 8.58 µg/mL (≈ 34.3 µM) |  |
| C=CCOC(=O)[C@@H]1CCC(=O)N1 | 12 mm | 84.2% |  |  |
| C#CCNC(=O)[C@@H]1CCC(=O)N1 | 9 mm |  |  | IC50 (BV-2): 6 µM; viability at 24 h [3]: 89.5%; zone of inhibition at 2000 µg/mL (Staphylococcus aureus): 6 mm |
| NC(=O)[C@@H]1CCC(=O)N1 | 8 mm | 13.6% |  | zone of inhibition at 2000 µg/mL (Ralstonia solanacearum): 5.5 mm |
| N#Cc1ccccc1OC(=O)[C@@H]1CCC(=O)N1 | 14 mm | 98.3% | 9.62 µg/mL (≈ 41.8 µM) | zone of inhibition at 2000 µg/mL (Ralstonia solanacearum): 7 mm |

| Compound | zone of inhibition at 2000 µg/mL (Bacillus thuringiensis) | inhibition at 100 µg/mL (Phytophthora infestans [1]) | EC50 (Phytophthora infestans [2]) | also measured |
| --- | --- | --- | --- | --- |
| O=C1CC[C@@H](C(=O)Nc2ccc(C(F)(F)F)cc2)N1 | 13 mm |  |  | zone of inhibition at 2000 µg/mL (Bacillus cereus): 9.5 mm |
| O=C1CC[C@@H](C(=O)Nc2ccccc2O)N1 |  | 33.7% |  |  |
| O=C1CC[C@@H](C(=O)Oc2ccc(Cl)cc2)N1 |  | 98.1% | 1.44 µg/mL (≈ 6.01 µM) | Ratio EC50 (Phytophthora infestans [5]): 7 |
| CC(C)OC(=O)[C@@H]1CCC(=O)N1 |  | 36.5% |  |  |
| CCCCNC(=O)[C@@H]1CCC(=O)N1 | 7.5 mm | 17.8% |  |  |
| CC(C)NC(=O)[C@@H]1CCC(=O)N1 | 10 mm |  |  | zone of inhibition at 2000 µg/mL (Bacillus cereus): 5.5 mm |
| Cc1cc(Cl)ccc1OC(=O)[C@@H]1CCC(=O)N1 |  | 39.8% |  | IC50 (BV-2): 19.4 µM; viability at 24 h [3]: 91.1% |
| CC(C)(C)NC(=O)[C@@H]1CCC(=O)N1 |  |  |  | zone of inhibition at 2000 µg/mL (Bacillus cereus): 12 mm |
| CN(C)C(=O)[C@@H]1CCC(=O)N1 |  | 44.3% |  |  |
| CN1CCN(C(=O)[C@@H]2CCC(=O)N2)CC1 |  |  |  | zone of inhibition at 2000 µg/mL (Bacillus cereus): 7 mm |
| Cc1ccccc1OC(=O)[C@@H]1CCC(=O)N1 |  | 48.6% |  |  |
| CCCOC(=O)[C@@H]1CCC(=O)N1 |  | 95.1% | 12.4 µg/mL (≈ 72.6 µM) |  |
| CC(C)COC(=O)[C@@H]1CCC(=O)N1 |  | 64.9% |  |  |
| CCOC(=O)c1ccccc1OC(=O)[C@@H]1CCC(=O)N1 | 13 mm | 98.2% | 16.4 µg/mL (≈ 59.2 µM) | zone of inhibition at 2000 µg/mL (Staphylococcus aureus): 6.5 mm; zone of inhibition at 2000 µg/mL [4]: 11 mm; zone of inhibition at 2000 µg/mL (Ralstonia solanacearum): 5.5 mm |
| Cc1ccc(C(C)C)c(OC(=O)[C@@H]2CCC(=O)N2)c1 |  | 13.2% |  |  |
| CO/C=C(/C(=O)OC)c1ccccc1Oc1cc(Oc2ccccc2C#N)ncn1 [AZOXYSTROBIN] |  | 99.2% | 1.98 µg/mL (≈ 4.91 µM) |  |
| CC1(C)S[C@@H]2[C@H](NC(=O)Cc3ccccc3)C(=O)N2[C@H]1C(=O)O [PENICILLIN G SODIUM] | 27 mm |  |  | zone of inhibition at 2000 µg/mL (Bacillus cereus): 25 mm; zone of inhibition at 2000 µg/mL (Staphylococcus aureus): 28 mm; zone of inhibition at 2000 µg/mL [4]: 28 mm; zone of inhibition at 2000 µg/mL (Ralstonia solanacearum): 24 mm |
| O=C1CC[C@@H](C(=O)Oc2ccc(O)cc2)N1 [PIDOBENZONE] |  |  |  | Activity (PC-12): 15.443%; zone of inhibition at 2000 µg/mL (Bacillus cereus): 12 mm; IC50 (BV-2): 4.5 µM; viability at 24 h [3]: 92.6%; zone of inhibition at 2000 µg/mL (Staphylococcus aureus): 6 mm; zone of inhibition at 2000 µg/mL (Ralstonia solanacearum): 7 mm |
| O=C1CC[C@@H](C(=O)O)N1 [PIDOLIC ACID] | 17.5 mm | 98.8% | 7.85 µg/mL (≈ 60.8 µM) | EC50 [6]: 10.8 µg/mL (≈ 83.8 µM); EC50 (Phytophthora infestans [7]): 9.48 µg/mL (≈ 73.4 µM); zone of inhibition at 2000 µg/mL (Ralstonia solanacearum): 7.5 mm |
| O=c1c(O)c(-c2ccc(O)c(O)c2)oc2cc(O)cc(O)c12 [QUERCETIN] |  |  |  | IC50 (BV-2): 4.3 µM; viability at 24 h [3]: 99.5% |
